B1: tRNA (parent)
chain: CUCUCGGUAGCCAAGUUGGUUUAAGGCGCAAGACUUUAAUUUAUCACUACGAAAUCUUGAGAUCGGGCGUUCGACUCGCCCCCGGGAGAUUUUUUCCUCGAGCAA

This sample holds only a part of the variants without activity.

In the RNAGym collection of RNA variant scans (doi:10.1101/gad.245936.114) one finds nonsense suppression data, which are given here for 27 variants.

Variants of B1 are the subject of the series. Nature of the series: nonsense suppression (GFP-seq) (ratio to wild type); higher = more function; SUP4oc tRNA, yeast GFP reporter sort-seq. Summed up: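 Yeast carrying genome-integrated SUP4oc tRNA variants from a library with ~3% random mutations were grown in raffinose/galactose medium with 80 mg/L adenine. Each strain also carried a galactose-driven GFP ochre reporter and RFP. Cells were sorted into GFP/RFP bins, and each bin was Illumina-sequenced (phred ≥30). Nonsense suppression (GFPSEQ) is the bin median GFP/RFP, weighted by each variant's estimated cell share per bin, relative to wild-type SUP4oc; variants needed ≥100 reads and ≥30 cells.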
On to CUCUCGGUAGCCAAGUUGGUUUAAGGCGCAAGGCUUUAAUUUAUCACUACGAAAUCUUGAGAUCGGGCGUUCGACGCGCCCCCGGGAGAUUUUUUCCUCGAGCAA [A33G U76G], for which the nonsense suppression is at most 0.026. As for CUCUCGGUAGCCAAGUUGGUUUAAGGCGCAAGGCUUUAAUUUAUCACUACGAAAUCUUGAGAUCGGGCGUUCGACCCGCCCCCGGGAGAUUUUUUCCUCGAGCAA [A33G U76C], the nonsense suppression stood at 0.0419. Consider CUCUCGGUAGCCAAGUUGGUUUAAGGCGCAAGAAUUUAAUUUAUCACUACGAAAUCUUGAGAUCGGGCGUUCGACUCGCCCCCGGGGGAUUUUUUCCUCGAGCAA [C34A A87G], for which the nonsense suppression is at most 0.026. Then CUCUCGGUAGCCAAGUUGGUUUAAGGCGCAAGGCUUUAAUUUAUCACUACGAAAUCUAGAGAUCGGGCGUUCGACUCGCCCCCGGGAGAUUUUUUCCUCGAGCAA [A33G U58A], with at most 0.026; and CUCUCGGUAGCCAAGUUGGUUUAAGGCGCAAGUCUUUAAUUUAUCACUACGAAAUCCUGAGGUCGGGCGUUCGACUCGCCCCCGGGAGAUUUUUUCCUCGAGCAA [A33U U57C A62G], with at most 0.026; and CUCUCGGUAGCCAAGUUGGUUUAAGGCGCAAGUCUUUAAUUUAUCACUACGAAAUCUUGAGAUCGGGCGUUCGAAUCGCCCCCGGGAGAUUUUUUCCUCGAGCAA [A33U C75A], with 0.192. The same measure for CUCUCGGUAGCCAAGUUGGUUUAAGGCGCAAGUCUUUAAUUUAUCACUACGAAAUCUUGAGAUCGGGCCUUCAACUCGCCCCCGGGAGAUUUUUUCCUCGAGCAA [A33U G69C G73A]: at most 0.026. Then CUCUCGGUAGCCAAGUUGGUUUAAGGCGCAAGUCUUUAAUUUAUCACUACGAAAUCUUGUGAUCGGGCGUUCGACUCGCCCCCGGGAGAUUUUUUCCUCGAGCAA [A33U A60U], with 0.204; and CUCUCGGUAGCCAAGUUGGUUUAAGGCGCAAGUCUUUAAUUUAUCACUACGAAAGCUUGAGAUCGGGCGUUCGACUCGCCCCCGGGAGAUUUUUUCCUCGAGCAA [A33U U55G], with 0.167; and CUCUCGGUAGCCAAGUUGGUUUAAGGCGCAAGAAUUUAAUUUAUCACUACGAAAUCUUGAGAUCGGGCAUUCGACUCGCCCCCGGGAGAUUUUUUCCUCGAGCAA [C34A G69A], with at most 0.026. With CUCUCGGUAGCCAAGUUGGUUUAAGGCGCAAGUCUUUAAUUUAUCACUACGAAAUCUUGAGAUCGGGCGUACGACUCGCCCCCGGGAGAUUUUUUCCUCGAGCAA [A33U U71A], the nonsense suppression is at most 0.026.

As for CUCUCGGUAGCCAAGUUGGUUUAAGGCGCAAGUCUUUAAUUUAUCACUACGAAAUCUUGAGAUCGGGCGUUCCACUCGCCCCCGGGAGAUUUUUUCCUCGAGCAA [A33U G73C], the nonsense suppression is at most 0.026. The same measure for CUCUCGGUAGCCAAGUUGGUUUAAGGCGCAAGUCUUUAAUUUAUCACUACGAAAUCUUGAGAUCGGGCGUUCGACUCGCCCCCGAGAGAUUUUUUCCUCGAGCAA [A33U G85A]: 0.0389.

On to CUCUCGGUAGCCAAGUUGGUUUAAGGCGCAAGGCUUUAAUUUAUCACUACGAAAUCAUGAGAUCGGGCGUUCGACUCGCCCCCGGGAGAUUUUUUCCUCGAGCAA [A33G U57A], for which the nonsense suppression was at most 0.026. Regarding CUCUCGGUAGCCAAGUUGGUUUAAGGCGCAAGAAUUUAAUUUAUCACUACGAAAACUUGAGAUCGGGCGUUCGACUCGCACCCGGGAGAUUUUUUCCUCGAGCAA [C34A U55A C80A], the nonsense suppression is at most 0.026. The same measure for CUCUCGGUAGCCAAGUUGGUUUAAGGCGCAAGGCUUUAAUUUAUCACUACGAAAACUUGAGAUCGGGCGUUCGCCUCGCCCCCGGGAGAUUUUUUCCUCGAGCAA [A33G U55A A74C]: at most 0.026. On to CUCUCGGUAGCCAAGUUGGUUUAAGGCGCAAGAAUUUAAUUUAUCACUACGAAAUCUUGAGAUCCGGCGUUCGACUCGCCCCCGCGAGAUUUUUUCCUCGAGCAA [C34A G65C G85C], for which the nonsense suppression was at most 0.026. Then CUCUCGGUAGCCAAGUUGGUUUAAGGCGCAAGUCUUUAAUUUAUCACUACGAAAUCUUGAGAACGGGCGUUCGACUCGCCCCCGGGAGAUUUUUUCCUCGAGCAA [A33U U63A], with 0.0268; and CUCUCGGUAGCCAAGUUGGUUUAAGGCGCAAGAAUUUAAUUUAUCACUACGAAAUCUUGAGAUCGGGAGUUCGACUCGCCCCCGGGUGAUUUUUUCCUCGAGCAA [C34A C68A A87U], with at most 0.026. The same measure for CUCUCGGUAGCCAAGUUGGUUUAAGGCGCAAGGCUUUAAUUUAUCACUACGAAAUCUUGAGAACGGGCGUUCGACUCGCCCCCGGGAGAUUUUUUCCUCGAGCAA [A33G U63A]: 0.031; for CUCUCGGUAGCCAAGUUGGUUUAAGGCGCAAGGCUUUAAUUUAUCACUACGAAAUCUUGAGACCGGGCGUUCGACUCGCCCCCGGGAGAUUUUUUCCUCGAGCAA [A33G U63C]: 0.11. Then CUCUCGGUAGCCAAGUUGGUUUAAGGCGCAAGUCUUUAAUUUAUCACUACGAAAUCUUGAGAUCGGGCGUUCGACUCGCCCCCGGGAGAUUUUUUCCUCGAGCAA [A33U], with 0.0699; and CUCUCGGUAGCCAAGUUGGUUUAAGGCGCAAGGCUUUAAUUUAUCACUACGAAAUCAUGAGAUCGGGCGUUCGACCCGCCCCCGGGAGAUUUUUUCCUCGAGCAA [A33G U57A U76C], with at most 0.026.

On to CUCUCGGUAGCCAAGUUGGUUUAAGGCGCAAGUCUUUAAUUUAUCACUACGAAACCUUGAGAACGGGCGCUCGACUCGCCCCCGGGAGAUUUUUUCCUCGAGCAA [A33U U55C U63A U70C], for which the nonsense suppression is at most 0.026.

Consider CUCUCGGUAGCCAAGUUGGUUUAAGGCGCAAGAAUUUAAUUUAUCACUACGAAUUCUUGAGAUCGGGCGUACGAAUCGCCCCCGGGAGAUUUUUUCCUCGAGCAA [C34A A54U U71A C75A], for which the nonsense suppression was at most 0.026. Then CUCUCGGUAGCCAAGUUGGUUUAAGGCGCAAGAAUUUAAUUUAUCACUACGAAACCUUGAGAUCGAGCGUUCGACUCGCCCCCGGGAGAUUUUUUCCUCGAGCAA [C34A U55C G66A], with at most 0.026; and CUCUCGGUAGCCAAGUUGGUUUAAGGCGCAAGUUUUUAAUUUAUCACUACGAAAUCUUGAGAUCGGGCGUUCGACUCGCCCCCGGGAGAUUUUUUCCUCGAGCAA [A33U C34U], with at most 0.026.
